# Screening data deposited in PubChem by Johns Hopkins Ion Channel Center.
# hERG protect: hERG (human) protection from proarrhythmic block; Q12809; CHO-hERG, FluxOR thallium flux, dofetilide IC70 present; activation (rescue from dofetilide block), less the hit threshold, % at 10 µM; 0.51% of 310,000 active;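 active = activation above the mean of controls blocked by dofetilide plus 5 SD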;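 note: thallium influx through hERG after potassium depolarization seen as dye fluorescence rise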
# KCNK3 inh: human KCNK3 channel inhibition, primary screen | B-score at 10 µM | AID 602410 | 0.84% of 340,000 active | O14649 | CHO-KCNK3 thallium flux, FluxOR fluorescence; active compounds read low;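 active = B-score under library mean minus 4 SD, starting fluorescence ratio at most library mean plus 5 SD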;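 note: more negative B-score means stronger inhibition of thallium flux through KCNK3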
# Target sequence (O14649 whole entry, looked up): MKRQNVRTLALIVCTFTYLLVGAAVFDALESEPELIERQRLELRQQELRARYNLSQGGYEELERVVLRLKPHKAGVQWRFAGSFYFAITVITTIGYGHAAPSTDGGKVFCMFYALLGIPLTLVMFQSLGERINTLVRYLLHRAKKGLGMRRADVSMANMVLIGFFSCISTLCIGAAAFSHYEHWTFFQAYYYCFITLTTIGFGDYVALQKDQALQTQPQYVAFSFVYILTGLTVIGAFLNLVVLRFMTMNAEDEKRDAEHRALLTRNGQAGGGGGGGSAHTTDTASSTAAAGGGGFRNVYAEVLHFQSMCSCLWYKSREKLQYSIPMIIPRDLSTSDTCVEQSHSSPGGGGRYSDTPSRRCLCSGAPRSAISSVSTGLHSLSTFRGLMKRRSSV
# KCNQ1 block: inhibitors of human KCNQ1 potassium channel; P51787; CHO-K1 KCNQ1, FluxOR thallium flux fluorescence; active compounds read high; B-score at 10 µM; 1.3% of 310,000 active; AID 2642;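 active = compounds whose thallium flux B-score, printed positive for inhibition, exceeds three library SD while starting fluorescence stays within three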;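 note: channel opened by potassium depolarization with thallium stimulus after 20 min compound exposure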
# KCNK9 inh: blocks the human KCNK9 two-pore domain potassium channel; B-score at 10 µM; 1.2% of 310,000 active; Q9NPC2; HEK293 KCNK9, FluxOR thallium flux fluorescence; active compounds read low;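 active = ratio B-score over 3 SD below the library mean, with starting fluorescence within 5 SD of its mean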;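 note: negative B-score means less thallium flux so channel inhibition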
# KCNQ1 act: human KCNQ1 channel potentiation or activation. CHO-K1 KCNQ1, thallium flux FluxOR fluorescence; active compounds read high. AID 2648. 0.35% of 310,000 active. B-score at 10 µM;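 active = fluorescence ratio B-score, a plate-corrected score, at least three library SD, with initial intensity B-score within 5 SD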
#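 Doses: Single concentration per compound, DMSO matched to controls | Test system: KCNQ1-transfected CHO-K1 cells | Timing: 90 min dye loading and 20 min compound exposure, both at room temperature | Measured by: Kinetic FluxOR thallium fluorescence, 10-s 1-Hz baseline, 110-s post-stimulus read | Medium: Assay buffer with matched DMSO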
# Kir21 block: Kir2.1 (mouse) channel inhibition | P35561 | HEK293-Kir2.1, FluxOR thallium flux fluorescence; active compounds read low | B-score at 10 µM | 0.85% of 310,000 active;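 active = fluorescence ratio B-score at or below minus 3 SD of library scores, with starting-brightness B-score within 2 SD, cut at about -4.2 in these data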;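 note: channel flux triggered by added potassium and thallium sulfate stimulus; B-score of peak minus minimum fluorescence over baseline after thallium stimulus; more negative B-score means stronger Kir2.1 block with less thallium influx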
# The depositor's hits bear a star; i = inactive; / = not tested or not shown. Only some compounds are listed: those with a hit (about 3.8% of all), similar ones and a draw of the others.
SMILES,hERG protect,KCNK3 inh,KCNQ1 block,KCNK9 inh,KCNQ1 act,Kir21 block
CC(=O)OCCNc1cc(N2CCN(C)CC2)c2noc3c2c1C(=O)c1ccccc1-3,/,i,/,/,/,/
Oc1c(Br)cc(Br)cc1C=Nc1ccc2[nH]ncc2c1,5.4*,i,i,-7.69*,10*,-3.47
COc1ccccc1N1C(=O)C2C(C(=O)c3ccccc3)=NN(c3ccc(C)cc3)C2C1=O (centres undefined),-10.3,i,6*,i,i,0.2
O=C(Cc1ccccc1)NC1CCN(Cc2ccccc2)CC1,-2.1,i,i,i,i,0.96
COc1cc(C)ccc1S(=O)(=O)NC1CC(C)(C)NC(C)(C)C1,-3.6,i,i,i,i,-1.37
c1csc(-c2nc(N3CCOCC3)c3ccccc3n2)c1,-6.0,i,i,i,i,-0.15
CCOC(=O)C1=NN(C(=O)c2ccc(C)cc2)C(O)(c2ccc(Cl)cc2)C1 (centres undefined),75.6*,i,i,i,79*,0.42
O=C(N/N=C/c1cccnc1)c1ccccc1OCc1ccc(Cl)cc1,-4.5,/,i,-6.87*,i,0.18
Cc1c(C(=O)NCC2CCCO2)oc2ccc(S(=O)(=O)N3CCCC3)cc12 (centres undefined),-10.2,i,i,i,i,0.07
CCCSc1nsc(NC(=O)CC)n1,-4.5,i,i,i,i,-2.05
COc1ccc(C(=O)c2coc3ccc(O)c(CN4CCOCC4)c23)cc1,-7.2,i,i,i,i,-4.65*
CC(=O)/C(N=Nc1nc2c([nH]1)c(=O)n(C)c(=O)n2C)=C(\C)O,-7.5,i,i,i,i,-0.64
O=C(Cc1ccc([N+](=O)[O-])cc1)N1CCCCCC1,-9.0,i,i,i,i,-0.84
CCCN(Cc1ccccc1)C(=S)Nc1ccc(SC(F)F)cc1,-10.4,i,6*,i,i,0.03
N#Cc1cc(Nc2c(N)nc[nH]c2=O)c([N+](=O)[O-])cc1C#N,-0.1,i,i,i,i,-0.34
COc1ccc(CCC(C)NCc2ccc(Cl)c(Cl)c2)cc1 (centres undefined),-16.5,i,i,i,i,-4.47*
Cn1nc(C(=O)NCc2ccccc2)c2c1-c1ccccc1S(=O)(=O)C2,-8.4,i,i,i,i,0.01
COc1ccc(Nc2cc(C)c3c(O)cccc3n2)cc1,-13.6,i,i,i,i,-13*
Cc1c(C(=O)NCCSCc2ccc(Cl)cc2Cl)cccc1[N+](=O)[O-],10.0*,i,i,i,i,0.06
COc1cccc(CNCCc2c[nH]c3ccccc23)c1OCc1ccc(F)cc1,-15.8,i,i,i,i,-11.5*
COc1cc2c(cc1OC)C1=CC(=O)C(=O)N1C(C)(C)C2,-10.7,i,12*,i,i,-0.77
CCOc1cc(C(C(=O)NCC2CCCO2)N(C(=O)Cn2nnc3ccccc32)c2ccccc2OC)ccc1O (centres undefined),-8.2,i,i,i,i,1.08
Cc1cc(Cl)ccc1C(=O)C1CCCN(C(=O)c2cccc(N3CCCC3=O)c2)C1 (centres undefined),-8.8,i,i,i,i,-2.34
COc1ccc(N2CCN(CCCNC(=O)Cn3c(=O)c4cccn4c4ccccc43)CC2)cc1,-6.9,i,i,i,i,-0.17
COCC(C)NCc1ccc(OC)c(Br)c1 (centres undefined),-16.5,i,i,i,i,0.59
SMILES,hERG protect,KCNK3 inh,KCNQ1 block,KCNK9 inh,KCNQ1 act,Kir21 block
CCN(CC)Cc1c(O)ccc2occ(C(=O)c3ccc(OC)cc3)c12,-10.2,i,i,i,i,-1.38
COC(=O)c1c(-c2ccccc2Cl)noc1/C=C/N(C)C,-4.9,i,i,i,i,0.32
CCC(C)NC(=S)N1CCN(C(c2ccccc2)c2ccccc2)CC1 (centres undefined),-6.7,i,i,-7.66*,i,0.47
Cc1noc(C)c1CSc1nc2ccccc2n1CCc1ccccc1,-14.6,i,i,i,i,-7.24*
O=C(O)c1ccc(N2CCCS2(=O)=O)cc1,-13.8,i,i,i,i,-1.88
CCOc1cccc(-c2c(C(=O)N/N=C/c3ccncc3)nnn2-c2nonc2N)c1,-10.2,i,i,i,i,0.68
O=C(c1ccc(OCCN2CCCCC2)cc1)c1c(-c2ccc(O)cc2)sc2cc(O)ccc12,-29.4,i,9*,i,i,0.02
COc1ccc(N(CC(=O)NCc2ccccc2)S(=O)(=O)c2c(C)n[nH]c2C)cc1,-10.1,i,i,i,i,0.03
CCCN(C(=O)c1cn(-c2ccccc2)nc1-c1ccc(OC)cc1)C1CCS(=O)(=O)C1 (centres undefined),-0.9,i,i,i,8*,1.23
C=C(C)CC(NCc1ccco1)c1ccc(OC)cc1 (centres undefined),-4.5,i,i,i,i,-5.36*
O=C(O)C1CC=CCC1C(=O)Nc1cccc(C(=O)N2CCCCC2)c1 (centres undefined),-4.8,i,i,i,i,-1.17
CCn1c2ccccc2c2cc(NC(=O)C(C)Oc3ccc(OC)cc3)ccc21 (centres undefined),-4.6,i,i,i,i,-0.29
COC(=O)[C@H](CC(C)C)NCc1cccc(CN[C@@H](CC(C)C)C(=O)OC)c1,-4.6,i,i,i,i,-4.28*
O=C(c1cccc(Cl)c1)C1CCCN(C(=O)c2ccc3c(c2)OCO3)C1 (centres undefined),-9.5,i,i,i,i,-4.8*
Cc1ccnc(NC(=S)NC(=O)/C=C/c2ccc(Cl)cc2)c1,-9.2,i,i,i,i,0
OC(CCN1CCOCC1)c1ccccc1 (centres undefined),9.3*,i,i,i,i,-1.57
COC(=O)c1c(NC(=O)C(C)(C)C)csc1C,8.2*,i,i,i,i,-0.36
CNC(=S)NNC(=O)c1cccc(N(C)C)c1,-15.6,i,i,i,i,-0.49
CCC(C)c1ccccc1OCCCNC1CCCC1 (centres undefined),-8.2,i,i,i,i,-5.94*
